Results as given in PMC3288683 (Bioconjugate Chemistry, 2012).

What was measured:
SH-SY5Y cells [1] = test: specificity of uptake by flow cytometry; format: cell-based, human; details: 0.1 μM, 6 h at 37°C, three replicate experiments
CHO-K1 cells [2] = test: specificity of uptake by flow cytometry, negative control cells; format: cell-based, Chinese hamster; details: all concentrations (0.1, 0.2, 0.35, 0.5 μM), 6 h at 37°C
SH-SY5Y cells [3] = test: time course of agent uptake by confocal microscopy; format: cell-based, human; details: 0.1 μM, 37°C
CHO-K1 cells [4] = test: comparative uptake study by confocal microscopy, negative control cells; format: cell-based, Chinese hamster
SH-SY5Y cells [5] = test: live cell co-localization with RFP-labeled Rab5 in early endosomes; format: cell-based, human; details: 0.1 μM, 1 h at 37°C, intensities along the x-axis, Amira 5 software
SH-SY5Y cells [6] = test: Vybrant MTT Cell Proliferation Assay; format: cell-based, human; details: SH-SY5Y cells, 0.1, 0.5 and 1 μM, 12 h at 37°C, absorbance at 540 nm
How it was run: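 SH-SY5Y cells, maintained in 1:1 DMEM:F12 with 10% FBS at 37°C under 5% CO2, seeded at 2 × 10^4 cells/well and grown overnight in phenol red-free DMEM:F12. Exposed to test compound (0.1, 0.5, 1 μM) for 12 h at 37°C, then to MTT 1 mg/mL for 4 h. Formazan dissolved in Me2SO; absorbance read at 540 nm against untreated control cells.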

SH-SY5Y cells [7] = test: comparative uptake study by confocal microscopy; format: cell-based, human; details: 0.1 μM, 4 h at 37°C, 3 fields per slide

Compound: Cc1cn(CC(=O)N(CCNC(=O)CN(CCNC(=O)CN(CCNC(=O)CN(CCNC(=O)CN(CCNC(=O)CN(CCNC(=O)CN(CCNC(=O)CN(CCNC(=O)CN(CCNC(=O)COCCOCCNC(=O)[C@H](CO)NC(=O)[C@H](Cc2ccccc2)N(C)C(=O)CNC(=O)[C@@H](C)NC(=O)[C@@H](N)Cc2ccc(O)cc2)C(=O)Cn2ccc(N)nc2=O)C(=O)Cn2cnc3c(N)ncnc32)C(=O)Cn2cc(C)c(=O)[nH]c2=O)C(=O)Cn2cnc3c(=O)[nH]c(N)nc32)C(=O)Cn2cnc3c(=O)[nH]c(N)nc32)C(=O)Cn2cc(C)c(=O)[nH]c2=O)C(=O)Cn2cnc3c(=O)[nH]c(N)nc32)C(=O)Cn2ccc(N)nc2=O)CC(=O)NCCN(CC(=O)NCCN(CC(=O)NCCN(CC(=O)NCCOCCOCC(=O)N[C@@H](CSC2CC(=O)N(CCCCCNC(=O)c3ccc(-c4c5ccc(=N)c(S(=O)(=O)O)c-5oc5c(S(=O)(=O)O)c(N)ccc45)c(C(=O)O)c3)C2=O)C(=O)O)C(=O)Cn2ccc(N)nc2=O)C(=O)Cn2cnc3c(N)ncnc32)C(=O)Cn2ccc(N)nc2=O)c(=O)[nH]c1=O (stereo partly drawn) [WT4879, Tyr-D-Ala-Gly-N-MePhe-Ser-AEEA-CAT GGT GCT CAC-AEEA-Cys-AlexaFluor488]
- uptake of WT4879 relative to WT4786 (ratio of specific over non-specific uptake) (SH-SY5Y cells [1]): ~ 5 fold
- specificity ratio (WT4879 vs WT4786 uptake) (CHO-K1 cells [2]): 1 ± 0.3
- time course of uptake intensity (SH-SY5Y cells [3]; 0-12 h, ImageJ, three regions of interest): increased with time up to 4 h, leveling off thereafter
- uptake at 0.25 and 0.5 h (SH-SY5Y cells [3]; data not shown): No significant uptake
- uptake after 1 h (SH-SY5Y cells [3]; uniformly distributed in the cytoplasm): taken up strongly
- uptake in CHO-K1 cells relative to SH-SY5Y cells (CHO-K1 cells [4]; 0.1 μM, 4 h at 37°C, confocal microscopy, 3 fields per slide): ~ 21%
- non-specific uptake in control cell-line CHO-K1 (CHO-K1 cells [4]; conclusion, in words): minimal non-specific uptake
- overlap of AlexaFluor 488 intensity with RFP-labeled Rab5 intensity (SH-SY5Y cells [5]): > 95%
- cellular toxicity (MTT cell viability) (SH-SY5Y cells [6]): No cellular toxicity was observed

Compound: Ala-D-Ala-Gly-N-MePhe-Ser-AEEA-CAT GGT GCT CAC-AEEA-Cys-AlexaFluor488 [WT4786]
- uptake in SH-SY5Y cells relative to the specific WT4879 (SH-SY5Y cells [7]): ~ 20%
